From ChEMBL document CHEMBL3091446, “Development of fluorinated CB(2) receptor agonists for PET studies” (Bioorg Med Chem, 2013)

Assays:
[1] = target: T1, Cannabinoid receptor 2 (Homo sapiens, UniProt P34972); experiment: Displacement of [3H]CP-55,940 from human recombinant cannabinoid CB2 receptor expressed in CHO cells at 1 uM; assay type: cell-based
[2] = target: T1, Cannabinoid receptor 2; experiment: Displacement of [3H]CP-55,940 from human recombinant cannabinoid CB2 receptor expressed in CHO cells; assay type: cell-based
[3] = target: T2, Cannabinoid receptor 1 (Homo sapiens, UniProt P21554); experiment: Displacement of [3H]CP-55,940 from human recombinant cannabinoid CB1 receptor expressed in CHO cells; assay type: cell-based
T2 sequence (P21554 whole entry): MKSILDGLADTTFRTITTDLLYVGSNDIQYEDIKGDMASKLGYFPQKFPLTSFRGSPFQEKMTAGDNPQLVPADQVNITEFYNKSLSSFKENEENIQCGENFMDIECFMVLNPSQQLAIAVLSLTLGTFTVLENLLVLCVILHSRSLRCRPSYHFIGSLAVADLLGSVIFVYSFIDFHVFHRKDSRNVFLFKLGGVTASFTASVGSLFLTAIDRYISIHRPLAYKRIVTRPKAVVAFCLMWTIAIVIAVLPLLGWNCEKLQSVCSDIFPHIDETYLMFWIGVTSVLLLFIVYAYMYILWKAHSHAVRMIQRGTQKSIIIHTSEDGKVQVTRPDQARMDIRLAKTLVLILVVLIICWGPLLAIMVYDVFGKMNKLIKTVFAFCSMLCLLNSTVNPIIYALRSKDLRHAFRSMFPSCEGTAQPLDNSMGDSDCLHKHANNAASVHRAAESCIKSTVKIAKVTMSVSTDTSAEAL

[4] = target: T1, Cannabinoid receptor 2; experiment: Binding affinity to human cannabinoid CB2 receptor
Method in brief: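 Membranes from sonicated CHO cells stably expressing human CB2 (about 100,000 cells/well). Incubated 120 min at 37 °C with 1 nM [3H]CP-55,940, test compound at 10^-10 to 10^-5 M, in TRIS pH 7.4 with 12 mM MgCl2 and 2% BSA. Nonspecific binding defined by 10 µM CP-55,940. Filtration and scintillation counting; duplicates. IC50 by nonlinear regression, converted to Ki by Cheng-Prusoff (Kd 11.8 nM).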

[5] = Lipophilicity, log P of the compound; assay type: physicochemical; details: octanol/water
[6] = target: T2, Cannabinoid receptor 1; experiment: Binding affinity to human cannabinoid CB1 receptor
[7] = Metabolic stability in mouse plasma assessed as compound remaining after 10 mins; assay type: ADME, cell-free; details: read-out: Stability
[8] = species: Homo sapiens; experiment: Selectivity ratio of Ki for human recombinant cannabinoid CB1 receptor to Ki for human recombinant cannabinoid CB2 receptor

T1 sequence (P34972 whole entry): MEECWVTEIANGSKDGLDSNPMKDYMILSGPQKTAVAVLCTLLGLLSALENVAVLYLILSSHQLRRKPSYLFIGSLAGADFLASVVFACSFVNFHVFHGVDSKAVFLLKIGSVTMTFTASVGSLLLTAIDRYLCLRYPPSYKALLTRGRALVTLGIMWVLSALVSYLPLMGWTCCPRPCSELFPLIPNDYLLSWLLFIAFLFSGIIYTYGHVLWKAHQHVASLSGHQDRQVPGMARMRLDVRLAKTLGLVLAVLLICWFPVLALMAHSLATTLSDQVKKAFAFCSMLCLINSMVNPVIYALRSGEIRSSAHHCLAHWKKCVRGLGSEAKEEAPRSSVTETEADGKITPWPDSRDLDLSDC

Compound | inhibition [1] | Ki [2] | also measured
Cc1ccc(-c2noc(CCCC(=O)Nc3ccc4c(c3)c3ccccc3n4CCCO)n2)cc1 | 13% | – | –
O=C(CCc1nc(-c2ccc(F)cc2)no1)Nc1ccc2c(c1)c1ccccc1n2CCO | – | 1100 nM | –
O=C(CCc1nc(-c2ccc(F)cc2Br)no1)Nc1ccc2c(c1)c1ccccc1n2CCCCO | – | 96 nM | IC50 [3]: > 1000 nM
N#Cc1cc(F)ccc1-c1noc(CCC(=O)Nc2ccc3c(c2)c2ccccc2n3CCF)n1 | – | 858 nM | IC50 [3]: > 1000 nM
O=C(CCCc1nc(-c2ccc(Cl)cc2)no1)Nc1ccc2c(c1)c1ccccc1n2CCF | 23% | – | –
Cc1ccc(-c2noc(CCC(=O)Nc3ccc4c(c3)c3ccccc3n4CCCO)n2)cc1 | 28% | – | –
CCn1c2ccccc2c2cc(NC(=O)CCc3nc(-c4ccc(F)cc4C#N)no3)ccc21 | – | 6.98 nM | Ki [3]: > 10000 nM
COc1ccc(S(=O)(=O)c2ccc([C@H](C)NS(C)(=O)=O)cc2)c(S(=O)(=O)c2ccc(O[11CH3])cc2)c1 | – | – | Ki [4]: 4.5 nM; logP [5]: 2.15; Ki [6]: 79 nM
O=C(CCc1nc(-c2ccc(F)cc2Br)no1)Nc1ccc2c(c1)c1ccccc1n2CCCF | – | 1800 nM | –
Cc1ccc(-c2noc(CCCC(=O)Nc3ccc4c(c3)c3ccccc3n4CCO)n2)cc1 | 4% | – | –
Cc1ccc(-c2noc(CCCC(=O)Nc3ccc4c(c3)c3ccccc3n4CCF)n2)cc1 | 0% | – | –
Cc1ccc(-c2noc(CCC(=O)Nc3ccc4c(c3)c3ccccc3n4CCF)n2)cc1 | – | 377 nM | –
O=C(CCc1nc(-c2ccc(Cl)cc2)no1)Nc1ccc2c(c1)c1ccccc1n2CCO | – | 990 nM | –
Cc1c(CCN2CCOCC2)c2cc(O[11CH3])ccc2n1C(=O)c1cccc(Cl)c1Cl | – | – | Ki [4]: 35 nM; Ki [6]: 6000 nM
O=C(CCCc1nc(-c2ccc(Cl)cc2)no1)Nc1ccc2c(c1)c1ccccc1n2CCO | – | 584 nM | –
O=C(CCCc1nc(-c2ccc(Cl)cc2)no1)Nc1ccc2c(c1)c1ccccc1n2CCCO | 10% | – | –

Compound | inhibition [1] | Ki [2] | also measured
O=C(CCc1nc(-c2ccc(Br)cc2F)no1)Nc1ccc2c(c1)c1ccccc1n2CCF | – | 476 nM | –
N#Cc1cc(F)ccc1-c1noc(CCC(=O)Nc2ccc3c(c2)c2ccccc2n3CCO)n1 | – | 486 nM | –
O=C(CCc1nc(-c2ccc(F)cc2)no1)Nc1ccc2c(c1)c1ccccc1n2CCCO | – | 195 nM | –
Cc1s/c(=N\C(=O)C2C(C)(C)C2(C)C)n(CCO[11CH3])c1C | – | – | Ki [4]: 0.64 nM; Ki [6]: 270 nM
O=C(CCCc1nc(-c2ccc(F)cc2)no1)Nc1ccc2c(c1)c1ccccc1n2CCO | 12% | – | –
O=C(CCc1nc(-c2ccc(F)cc2Br)no1)Nc1ccc2c(c1)c1ccccc1n2CCO | – | 367 nM | –
CCCCOc1c(O[11CH3])ccc2cc(C(=O)NC3CCCCC3)c(=O)[nH]c12 | – | – | Ki [6]: > 1000 nM; remaining at 10 min [7]: 24%
CCCCOc1c(OC)ccc2cc(C(=O)NCc3ccc([18F])cc3)c(=O)[nH]c12 | – | – | Ki [4]: 2.8 nM; Ki [6]: > 10000 nM
O=C(CCc1nc(-c2ccc(F)cc2Br)no1)Nc1ccc2c(c1)c1ccccc1n2CCCO | – | 33 nM | IC50 [3]: > 1000 nM
O=C(CCc1nc(-c2ccc(F)cc2Br)no1)Nc1ccc2c(c1)c1ccccc1n2CCF | – | 5.8 nM | Ratio Ki [8]: > 200; IC50 [3]: > 1000 nM
Cc1ccc(-c2noc(CCC(=O)Nc3ccc4c(c3)c3ccccc3n4CCO)n2)cc1 | 10% | – | –
CCCCOc1c(OCC[18F])ccc2cc(C(=O)NC3CCCCC3)c(=O)[nH]c12 | – | – | Ki [6]: > 1000 nM; remaining at 10 min [7]: 41%
O=C(CCc1nc(-c2ccc(Cl)cc2)no1)Nc1ccc2c(c1)c1ccccc1n2CCF | – | 291 nM | –
O=C(CCCc1nc(-c2ccc(F)cc2Br)no1)Nc1ccc2c(c1)c1ccccc1n2CCF | – | 559 nM | –
O=C(CCc1nc(-c2ccc(F)cc2)no1)Nc1ccc2c(c1)c1ccccc1n2CCF | – | 41 nM | IC50 [3]: > 1000 nM

Further lines, with some results ahead:

inhibition [1] | Compound | Ki [2] | also measured
25% | O=C(CCCc1nc(-c2ccc(F)cc2)no1)Nc1ccc2c(c1)c1ccccc1n2CCF | – | –
43% | O=C(CCc1nc(-c2ccc(Cl)cc2)no1)Nc1ccc2c(c1)c1ccccc1n2CCCF | – | –
0% | Cc1ccc(-c2noc(CCCC(=O)Nc3ccc4c(c3)c3ccccc3n4CCCF)n2)cc1 | – | –
35% | O=C(CCc1nc(-c2ccc(Br)cc2F)no1)Nc1ccc2c(c1)c1ccccc1n2CCO | – | –
35% | O=C(CCc1nc(-c2ccc(F)cc2Br)no1)Nc1ccc2c(c1)c1ccccc1n2CCCCF | – | –
0% | O=C(CCCc1nc(-c2ccc(F)cc2Br)no1)Nc1ccc2c(c1)c1ccccc1n2CCO | – | –
9% | O=C(CCCc1nc(-c2ccc(F)cc2Br)no1)Nc1ccc2c(c1)c1ccccc1n2CCCO | – | –
25% | O=C(CCCc1nc(-c2ccc(F)cc2Br)no1)Nc1ccc2c(c1)c1ccccc1n2CCCF | – | –
19% | O=C(CCCc1nc(-c2ccc(F)cc2)no1)Nc1ccc2c(c1)c1ccccc1n2CCCO | – | –
13% | Cc1ccc(-c2noc(CCC(=O)Nc3ccc4c(c3)c3ccccc3n4CCCF)n2)cc1 | – | –
0% | O=C(CCCc1nc(-c2ccc(F)cc2)no1)Nc1ccc2c(c1)c1ccccc1n2CCCF | – | –
10% | O=C(CCc1nc(-c2ccc(F)cc2)no1)Nc1ccc2c(c1)c1ccccc1n2CCCF | – | –
